Laboratory results as given in ChEMBL document CHEMBL1156752, “Phosphinic tripeptides as dual angiotensin-converting enzyme C-domain and endothelin-converting enzyme-1 inhibitors” (J Med Chem, 2010).

Experiments:
Collagenase 3 = Collagenase 3 (Homo sapiens, UniProt P45452); experiment: Inhibition of human MMP13
[1] = molecular target: T1, Angiotensin-converting enzyme (Homo sapiens, UniProt P12821); experiment: Inhibition of human somatic ACE C-terminal domain
Neprilysin = Neprilysin (Homo sapiens, UniProt P08473); experiment: Inhibition of human somatic NEP
Summary of the method: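 Human NEP (0.5 nM) preincubated 45 min with inhibitor, then Mca-Arg-Pro-Pro-Gly-Phe-Ser-Pro-Dpa-OH (5 μM, Km 2 μM) added. Run at 25 °C, pH 6.8 Hepes/NaCl/ZnCl2/Brij-35 buffer. Fluorescence increase read at ex 320/em 405 nm under initial rates. […] Ki obtained.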

[2] = molecular target: T2, Endothelin-converting enzyme 1 (Homo sapiens, UniProt P42892); experiment: Inhibition of human somatic ECE1
T2 sequence (P42892 whole entry): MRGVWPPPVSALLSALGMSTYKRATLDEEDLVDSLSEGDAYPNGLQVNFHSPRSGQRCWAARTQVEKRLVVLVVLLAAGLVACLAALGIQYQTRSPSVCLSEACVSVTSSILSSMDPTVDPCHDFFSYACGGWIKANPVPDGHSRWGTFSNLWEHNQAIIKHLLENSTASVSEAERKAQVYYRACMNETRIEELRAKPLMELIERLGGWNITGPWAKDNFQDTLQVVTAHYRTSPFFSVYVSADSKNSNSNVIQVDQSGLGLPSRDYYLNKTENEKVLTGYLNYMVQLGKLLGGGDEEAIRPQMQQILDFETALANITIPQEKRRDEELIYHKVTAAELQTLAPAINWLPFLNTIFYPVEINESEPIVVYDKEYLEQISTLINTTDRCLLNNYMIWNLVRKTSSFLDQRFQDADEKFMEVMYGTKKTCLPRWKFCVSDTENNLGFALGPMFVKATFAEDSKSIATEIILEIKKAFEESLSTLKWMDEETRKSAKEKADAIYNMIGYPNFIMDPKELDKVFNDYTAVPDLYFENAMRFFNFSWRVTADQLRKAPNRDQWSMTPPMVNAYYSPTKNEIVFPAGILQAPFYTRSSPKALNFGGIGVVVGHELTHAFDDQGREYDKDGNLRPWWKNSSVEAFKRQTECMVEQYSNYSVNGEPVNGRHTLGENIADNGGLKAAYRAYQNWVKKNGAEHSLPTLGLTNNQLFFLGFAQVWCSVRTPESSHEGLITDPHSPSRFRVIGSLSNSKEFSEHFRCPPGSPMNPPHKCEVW

[3] = molecular target: T1, Angiotensin-converting enzyme; experiment: Inhibition of human somatic ACE N-terminal domain
Summary of the method: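 Human somatic ACE (0.5 nM) preincubated 45 min with inhibitor, then Mca-Ala-Ser-Asp-Lys-Dpa-OH substrate (8 μM) added. Continuous fluorescence read at ex 320/em 405 nm under initial-rate conditions. […] Ki calculated per domain.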

[4] = molecular target: T1, Angiotensin-converting enzyme; experiment: Inhibition of human somatic ACE in presence of 1:50 diluted SHR rat plasma
Summary of the method: (§1)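 ACE (1 nM final) and inhibitor at various concentrations incubated 45 min in this plasma. Reaction started with Mca-Ala-Ser-Asp-Lys-Dpa-OH (15 μM). Fluorescence monitored. Apparent Ki derived.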

Rattus norvegicus [5] = experiment: Antihypertensive activity in spontaneously hypertensive rat assessed as mean arterial pressure at 30 mg/kg, iv; assay type: functional, Artery
Summary of the method: (§2)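 Male SHR rats (250 g, 12 weeks old) anesthetized with Nesdonal (50 mg/kg ip), tracheotomized, body temperature kept at 37 °C. MAP recorded by femoral artery transducer. Inhibitor or vehicle ([…]) given as iv bolus through venous catheter after 20 min stabilization. MAP followed for 60 min, n = 6/dose.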

[6] = molecular target: T1, Angiotensin-converting enzyme; experiment: Inhibition of human somatic ACE in presence of buffer
[7] = molecular target: T1, Angiotensin-converting enzyme; experiment: Inhibition of human somatic ACE in presence of 1:100 diluted SHR rat plasma complemented with 5 uM serum albumin; assay type: cell-free; summary of the method: as §1
Rattus norvegicus [8] = experiment: Antihypertensive activity in spontaneously hypertensive rat assessed as mean arterial pressure at 10 mg/kg, iv; assay type: functional, Artery; summary of the method: as §2
[9] = molecular target: T1, Angiotensin-converting enzyme; experiment: Inhibition of human somatic ACE in presence of 1:100 diluted SHR rat plasma; assay type: cell-free; summary of the method: as §1
Rattus norvegicus [10] = experiment: Antihypertensive activity in spontaneously hypertensive rat assessed as mean arterial pressure at 3 mg/kg, iv; assay type: functional, Artery; summary of the method: as §2

SMILES	Ki (Collagenase 3) [nM]	Ki [2] [nM]	Ki [1] [nM]	Ki (Neprilysin) [nM]	also measured
CS(=O)(=O)N[C@@H](CCCCN)C(=O)N[C@@H](Cc1ccccc1)P(=O)(O)CC1(C(=O)N[C@@H](Cc2c[nH]c3ccccc23)C(=O)O)CCCC1					IC50 [1]: 2.5 nM; IC50 (Neprilysin): 90 nM
O=C(N[C@@H](Cc1ccccc1)P(=O)(O)C1CCC[C@H]1C(=O)N[C@@H](Cc1c[nH]c2ccccc12)C(=O)O)OCc1ccccc1 (single isomer, unassigned)		> 50000	3	> 50000	Ki [3]: 2500 nM
O=C(N[C@@H](Cc1ccccc1)P(=O)(O)CC(CC1CC(c2ccc(-c3ccccc3)cc2)=NO1)C(=O)N[C@@H](Cc1c[nH]c2ccccc12)C(=O)O)OCc1ccccc1 (some centres undefined)		> 10000	25	> 10000	
O=C(O)[C@H](Cc1ccc2c(c1)oc1ccccc12)NCP(=O)(O)O					IC50 (Neprilysin): 2300 nM
O=C(N[C@@H](Cc1ccccc1)P(=O)(O)CC(Cc1cc(-c2ccccc2)no1)C(=O)N[C@@H](Cc1ccccc1)C(=O)O)OCc1ccccc1 (single isomer, unassigned)	> 10000	7.7	3.8	> 10000	Ki [4]: 340 nM; Ki [6]: 3.8 nM; Ki [7]: 110 nM; Ki [9]: 32 nM
O=C(N[C@@H](Cc1ccccc1)P(=O)(O)CC(CC1CC(c2ccc(C(F)(F)F)cc2)=NO1)C(=O)N[C@@H](Cc1c[nH]c2ccccc12)C(=O)O)OCc1ccccc1 (some centres undefined)		> 5000	20	> 5000	

Continued by falling Ki (Neprilysin), values first:

Ki (Collagenase 3) [nM]	Ki [2] [nM]	Ki [1] [nM]	Ki (Neprilysin) [nM]	SMILES	also measured
	910	13	2500	O=C(N[C@@H](Cc1ccccc1)P(=O)(O)CC(CC1CC(c2ccccc2)=NO1)C(=O)N[C@@H](Cc1c[nH]c2ccccc12)C(=O)O)OCc1ccccc1 (some centres undefined)	
1200	8	36	1850	O=C(N[C@@H](Cc1ccccc1)P(=O)(O)C[C@H](Cc1cc(-c2ccccc2)no1)C(=O)N[C@@H](Cc1c[nH]c2ccccc12)C(=O)O)OCc1ccccc1	Ki [4]: 1520 nM; Activity (Rattus norvegicus [5]): 96 mmHg; Ki [6]: 36 nM; Ki [7]: 1510 nM; Activity (Rattus norvegicus [8]): 148 mmHg; Ki [9]: 500 nM
	14	16	260	O=C(N[C@@H](Cc1ccccc1)P(=O)(O)CC(Cc1cc(-c2ccccc2)no1)C(=O)N[C@@H](Cc1c[nH]c2ccccc12)C(=O)O)OCc1ccccc1 (some centres undefined)	
19	26	1.4	130	O=C(N[C@@H](Cc1ccccc1)P(=O)(O)C[C@@H](Cc1cc(-c2ccccc2)no1)C(=O)N[C@@H](Cc1c[nH]c2ccccc12)C(=O)O)OCc1ccccc1	
	2100	5	85	C[C@H](NC(=O)C(CC1CC(c2ccccc2)=NO1)CP(=O)(O)[C@H](Cc1ccccc1)NC(=O)OCc1ccccc1)C(=O)O (some centres undefined)	
30	240	0.4	68	O=C(N[C@@H](Cc1ccccc1)P(=O)(O)C[C@@H](Cc1cc(-c2ccccc2)no1)C(=O)N[C@@H](Cc1ccccc1)C(=O)O)OCc1ccccc1	
	> 10000	12	52	O=C(N[C@@H](Cc1ccccc1)P(=O)(O)CC(Cc1ccc(-c2ccccc2)cc1)C(=O)N[C@@H](Cc1c[nH]c2ccccc12)C(=O)O)OCc1ccccc1 (some centres undefined)	
		6	9	O=C(N[C@H]1CCS[C@H]2CCC[C@@H](C(=O)O)N2C1=O)[C@@H](S)Cc1ccccc1 [OMAPATRILAT]	
	1.2		1.4	O=C(N[C@@H](Cc1ccccc1)P(=O)(O)CC(Cc1ccccc1)C(=O)N[C@@H](Cc1c[nH]c2ccccc12)C(=O)O)OCc1ccccc1 (some centres undefined)	
